Results as given in ChEMBL document CHEMBL4808168, “The Discovery of Two Novel Classes of 5,5-Bicyclic Nucleoside-Derived PRMT5 Inhibitors for the Treatment of Cancer” (J Med Chem, 2021).
≈ marks a conversion by molar mass, not a printed value.

Legend:
Z-138 = assay: Antiproliferative activity against human Z138 cells incubated for 10 days by cell titer-glo assay; assay type: functional, cell-based; conditions: Z-138, 240 h
[1] = Solubility of the compound in […] at pH 2 at 200 uM incubated for 24 hrs by UV-vis detection based HPLC analysis; assay type: physicochemical
Method in brief: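 10 mM DMSO stock added to 10 mM potassium phosphate buffer at pH 2 or pH 7, or FaSSIF pH 6.5, to 200 μM total; 24 h equilibration, filtration, then reverse-phase HPLC with UV–vis detection.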

[2] = target: Protein arginine N-methyltransferase 5 (Homo sapiens, UniProt O14744); assay: Inhibition of PRMT5 (unknown origin) assessed as inhibition of symmetric dimethylation of arginine incubated for 3 days by fluorescence based cellular target engagement assay
Method in brief: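 MCF-7 cells (4000/well, collagen-coated plates) in EMEM with 0.01 mg/mL insulin and 10% FBS; 10-point 1:3 titration from 10,000 nM; 3 days at 37 °C/5% CO2; fixed, permeabilized, anti-SDMA antibody, then Alexa488 anti-rabbit IgG plus Hoechst; nuclear fluorescence by high-content imaging versus DMSO; EC50 by four-parameter robust fit.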

[3] = MRT in rat; assay type: ADME; conditions: in vivo
[4] = Unbound volume of distribution in rat; assay type: ADME; conditions: in vivo
[5] = Unbound clearance in rat; assay type: ADME; conditions: in vivo
[6] = Solubility of the compound in FaSSIF at pH 7 at 200 uM incubated for 24 hrs by UV-vis detection based HPLC analysis; assay type: physicochemical
[7] = Oral bioavailability in rat; assay type: ADME, organism-based; conditions: in vivo
[8] = Plasma clearance in rat; assay type: ADME

Protein arginine N-methyltransferase 5, sequence (O14744 whole entry): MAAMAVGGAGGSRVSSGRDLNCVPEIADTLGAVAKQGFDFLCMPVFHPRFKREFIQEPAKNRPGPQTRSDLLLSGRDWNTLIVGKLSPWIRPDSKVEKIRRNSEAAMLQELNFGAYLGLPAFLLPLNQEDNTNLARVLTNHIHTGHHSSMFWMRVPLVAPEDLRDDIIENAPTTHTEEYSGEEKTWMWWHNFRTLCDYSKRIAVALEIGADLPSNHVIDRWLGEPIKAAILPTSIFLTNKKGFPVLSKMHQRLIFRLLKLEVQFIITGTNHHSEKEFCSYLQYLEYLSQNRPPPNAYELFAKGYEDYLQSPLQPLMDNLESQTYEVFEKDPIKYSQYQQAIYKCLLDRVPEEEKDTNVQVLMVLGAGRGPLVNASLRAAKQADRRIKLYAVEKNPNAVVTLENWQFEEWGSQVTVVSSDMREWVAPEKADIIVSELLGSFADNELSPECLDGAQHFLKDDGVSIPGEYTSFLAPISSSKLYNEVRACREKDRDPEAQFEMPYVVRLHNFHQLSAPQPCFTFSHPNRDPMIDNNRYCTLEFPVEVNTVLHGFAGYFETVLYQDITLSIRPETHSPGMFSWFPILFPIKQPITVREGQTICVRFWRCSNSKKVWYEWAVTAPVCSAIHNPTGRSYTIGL

Structure (SMILES) | EC50 (Z-138) [nM] | solubility at 24 h, 200 µM [1] [µM] | EC50 [2] [nM] | MRT [3] [h] | Vdu [4] [L/kg] | CL free [5] [mL/min/kg] | solubility at 24 h, 200 µM [6] [µM] | bioavailability [7] [%] | clearance [8] [mL/min/kg]
Nc1nc2cc(C[C@@H]3CC[C@@]4(O)[C@@H]3C[C@@H](n3ccc5c(N)ncnc53)[C@@H]4O)ccc2cc1Br | 6.9 | 147 (≈ 74.9 µg/mL) | 2.9 | 1.6 | 136 | 1559 | 20 (≈ 10.2 µg/mL) | 10 | 15
Nc1nc2cc(C[C@@H]3CC[C@@]4(O)[C@@H]3O[C@@H](n3ccc5c(N)ncnc53)[C@@H]4O)ccc2cc1Cl | 3.2 | 159 (≈ 74.2 µg/mL) | 1.2 | 1.3 | 79 | 1045 | 60 (≈ 28 µg/mL) | 8 | 46
Cc1ncnc2c1ccn2[C@@H]1O[C@@H]2[C@H](Cc3ccc4cc(F)c(N)nc4c3)CC[C@]2(O)[C@H]1O | 23 | 159 (≈ 71.5 µg/mL) | 14 | 1 | 20 | 351 | 118 (≈ 53 µg/mL) | 51 | 32
Nc1nc2cc(C[C@@H]3CC[C@@]4(O)[C@@H]3O[C@@H](n3ccc5c(C6CC6)ncnc53)[C@@H]4O)ccc2cc1Br | 67 |  | 5.3 |  |  |  |  |  | 
Cc1nc(N)c2ccn([C@@H]3O[C@@H]4[C@H](Cc5ccc6cc(Br)c(N)nc6c5)CC[C@]4(O)[C@H]3O)c2n1 | 6.4 | 151 (≈ 79.3 µg/mL) | 3.2 | 1.5 | 116 | 1337 | 21 (≈ 11 µg/mL) | 11 | 31
Nc1nc2cc(C[C@@H]3CC[C@@]4(O)[C@@H]3O[C@@H](n3ccc5c(N)ncnc53)[C@@H]4O)c(F)cc2cc1F | 20 | 156 (≈ 73.1 µg/mL) | 2.8 | 1.6 | 80 | 844 | 110 (≈ 51.5 µg/mL) | 30 | 40
Nc1nc2cc(C[C@@H]3CC[C@@]4(O)[C@@H]3O[C@@H](n3ccc5c(N)ncnc53)[C@@H]4O)ccc2cc1Br | 1.7 | 162 (≈ 82.8 µg/mL) | 1.3 | 1.5 | 82 | 940 | 35 (≈ 17.9 µg/mL) | 10 | 25
CNc1ncnc2c1ccn2[C@@H]1O[C@@H]2[C@H](Cc3ccc4cc(Br)c(N)nc4c3)CC[C@]2(O)[C@H]1O | 16 |  | 9.9 | 1 | 52 | 900 |  | 20 | 31
Nc1nc2cc(O[C@H]3CC[C@@]4(O)[C@@H]3O[C@@H](n3ccc5c(N)ncnc53)[C@@H]4O)ccc2cc1Cl | 7.5 | 158 (≈ 74.1 µg/mL) | 1.2 | 1.4 | 34 | 412 | < 1 | 2 | 22
Cc1cc2ccc(C[C@@H]3CC[C@@]4(O)[C@@H]3O[C@@H](n3ccc5c(N)ncnc53)[C@@H]4O)cc2nc1N | 0.77 | 151 (≈ 67.4 µg/mL) | 3.2 | 0.8 | 24 | 523 | 137 (≈ 61.2 µg/mL) |  | 106
CNc1ncnc2c1ccn2[C@@H]1O[C@@H]2[C@@H](Oc3ccc4cc(Br)c(N)nc4c3)CC[C@]2(O)[C@H]1O | 23 | 163 (≈ 86 µg/mL) | 5.3 | 1.2 | 222 | 3143 | 14 (≈ 7.38 µg/mL) | 68 | 12
Nc1nc2cc(O[C@H]3CC[C@@]4(O)[C@@H]3O[C@@H](n3ccc5c(N)ncnc53)[C@@H]4O)ccc2cc1F | 27 | 158 (≈ 71.5 µg/mL) | 0.9 | 0.6 | 11 | 289 | < 1 |  | 49
Nc1nc2cc(C[C@@H]3CC[C@@]4(O)[C@@H]3O[C@@H](n3ccc5c(N)ncnc53)[C@@H]4O)ccc2cc1F | 8.3 | 163 (≈ 73.4 µg/mL) | 2.3 | 1.3 | 111 | 1029 | 142 (≈ 64 µg/mL) | 28 | 18
Nc1nc2cc(O[C@@H]3CC[C@@]4(O)[C@@H]3O[C@@H](n3ccc5c(N)ncnc53)[C@@H]4O)ccc2cc1Br | > 10 |  | > 10 |  |  |  |  |  | 
Cc1ncnc2c1ccn2[C@@H]1C[C@@H]2[C@@H](Cc3ccc4cc(F)c(N)nc4c3)CC[C@]2(O)[C@H]1O | 63 |  | 11 |  |  |  |  |  | 
Cc1ncnc2c1ccn2[C@@H]1O[C@@H]2[C@H](Cc3ccc4ccc(N)nc4c3)CC[C@]2(O)[C@H]1O | < 0.5 | 181 (≈ 78.1 µg/mL) | 9.9 | 1.7 | 68 | 648 | 164 (≈ 70.8 µg/mL) |  | 101
Nc1nc2cc(O[C@H]3CC[C@@]4(O)[C@@H]3O[C@@H](n3ccc5cncnc53)[C@@H]4O)ccc2cc1Br | 20 |  | 32 |  |  |  |  |  | 
Nc1nc2cc(O[C@H]3CC[C@@]4(O)[C@@H]3O[C@@H](n3ccc5c(N)ncnc53)[C@@H]4O)ccc2cc1Br | 3.7 | 128 (≈ 65.7 µg/mL) | 1.2 | 1.8 | 28 | 349 | < 1 | 10 | 49
Cc1ncnc2c1ccn2[C@@H]1C[C@@H]2[C@H](Cc3ccc4cc(Cl)c(N)nc4c3)CC[C@]2(O)[C@H]1O | 2.2 | 184 (≈ 85.4 µg/mL) | 0.87 | 1.7 | 83 | 424 | 22 (≈ 10.2 µg/mL) | 64 | 21
Cc1ncnc2c1ccn2[C@@H]1O[C@@H]2[C@@H](Oc3ccc4cc(F)c(N)nc4c3)CC[C@]2(O)[C@H]1O | 172 | 152 (≈ 68.6 µg/mL) | 38 | 1.5 | 30 | 345 | 116 (≈ 52.4 µg/mL) |  | 16
Cc1ncnc2c1ccn2[C@@H]1C[C@@H]2[C@H](Cc3ccc4cc(Br)c(N)nc4c3)CC[C@]2(O)[C@H]1O | 1.6 | 199 (≈ 101 µg/mL) | 1.1 | 1.5 | 143 | 835 | 14 (≈ 7.12 µg/mL) | 74 | 13
Cc1ncnc2c1ccn2[C@@H]1O[C@@H]2[C@@H](Oc3ccc4cc(Cl)c(N)nc4c3)CC[C@]2(O)[C@H]1O | 24 | 160 (≈ 74.9 µg/mL) | 4 | 1.4 | 59 | 710 | 2 (≈ 0.936 µg/mL) | 71 | 8
Cc1ncnc2c1ccn2[C@@H]1O[C@@H]2[C@@H](Cc3ccc4cc(Cl)c(N)nc4c3)CC[C@]2(O)[C@H]1O | 26 |  | 21 |  |  |  |  |  | 
Nc1nc2cc(C[C@@H]3CC[C@@]4(O)[C@@H]3O[C@@H](n3cc(F)c5c(N)ncnc53)[C@@H]4O)ccc2cc1F | 5.6 | 158 (≈ 74 µg/mL) | 4.6 | 1 | 34 | 541 | 114 (≈ 53.4 µg/mL) | 24 | 60
Cc1ncnc2c1ccn2[C@@H]1O[C@@H]2[C@H](Cc3ccc4cc(Cl)c(N)nc4c3)CC[C@]2(O)[C@H]1O | 6.9 | 148 (≈ 69 µg/mL) | 2.5 | 1.1 | 43 | 667 | 29 (≈ 13.5 µg/mL) | 41 | 24
Cc1ncnc2c1ccn2[C@@H]1O[C@@H]2[C@H](Cc3ccc4cc(Br)c(N)nc4c3)CC[C@]2(O)[C@H]1O | 1.4 | 186 (≈ 94.9 µg/mL) | < 0.5 | 1.1 | 148 | 2163 | 21 (≈ 10.7 µg/mL) | 46 | 27
Nc1nc2cc(C[C@@H]3CC[C@@]4(O)[C@@H]3O[C@@H](n3ccc5c(N)ncnc53)[C@@H]4O)cc(F)c2cc1F | 5.6 | 171 (≈ 80.1 µg/mL) | 1.7 | 2.1 | 54 | 430 | 83 (≈ 38.9 µg/mL) | 29 | 25
